Compound activity (PubChem)
mIAP act – mouse IAP activation; muIAP, CDP-Star luminescence, 30 min; stronger effect = higher value; 1 = vehicle-only enzyme signal, 0 = enzyme-free wells; activation factor at 10 µM; 330,000 compounds, 0.24% hits;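 active = activation factor of at least 2 at 20 µM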
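Assay system: mouse IAP enzyme; reagent: chemiluminescent substrate CDP-Star; dosing: test compounds delivered from DMSO solution; schedule: 30 min at room temperature; measured by: luminescence from enzymatic CDP-Star hydrolysis; controls: DMSO-only wells and no-enzyme negative control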
hIAP block – human IAP inhibition; AID 2544; purified IAP, CDP-Star luminescence, 30 min; inhibition, % at 10 µM; 330,000 compounds, 0.12% hits;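 active = inhibition reaching a set limit with compound at 10 µM in the primary screen, cut at about 35% in these data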;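 note: plate controls were DMSO wells with enzyme for no effect and no-enzyme buffer wells for full effect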
Target sequence (P09923 whole entry, looked up): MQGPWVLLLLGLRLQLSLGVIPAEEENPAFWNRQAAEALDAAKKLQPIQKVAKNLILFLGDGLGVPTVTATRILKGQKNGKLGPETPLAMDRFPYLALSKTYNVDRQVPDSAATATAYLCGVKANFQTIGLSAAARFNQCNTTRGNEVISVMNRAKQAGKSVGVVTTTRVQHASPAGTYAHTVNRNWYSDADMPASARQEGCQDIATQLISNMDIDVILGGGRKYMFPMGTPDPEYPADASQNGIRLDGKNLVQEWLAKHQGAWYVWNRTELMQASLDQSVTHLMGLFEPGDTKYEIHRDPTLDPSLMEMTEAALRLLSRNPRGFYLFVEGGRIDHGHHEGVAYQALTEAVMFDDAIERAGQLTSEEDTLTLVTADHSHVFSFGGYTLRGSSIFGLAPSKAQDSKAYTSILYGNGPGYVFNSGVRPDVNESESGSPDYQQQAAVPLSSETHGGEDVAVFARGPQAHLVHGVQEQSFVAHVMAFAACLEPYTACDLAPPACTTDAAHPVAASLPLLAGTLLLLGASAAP
mIAP inh – blocks mouse intestinal alkaline phosphatase | purified mouse IAP, CDP-Star luminescence, 30 min | inhibition, % at 10 µM | 330,000 compounds, 0.2% hits;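 active = inhibition of at least 40% at 10 µM in the primary screen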;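 note: plate controls were DMSO with enzyme for no effect and no enzyme wells for full effect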
bIAP act – increases bovine intestinal alkaline phosphatase activity | activation factor at 20 µM | purified bovine IAP, CDP-star luminescence, 30 min; stronger effect = higher value; fold of DMSO-control signal, blank-subtracted | AID 1016 | 200,000 compounds, 0.17% hits;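 active = activation factor of 2 or more at 20 µM, a signal rise over negative controls twice the positive control's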
bIAP inhibitor – intestinal alkaline phosphatase (bovine) inhibition | purified bovine IAP, CDP-star luminescence, 30 min | 190,000 tested, under 10 active | inhibition, % at 20 µM;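 active = over 50% inhibition of intestinal alkaline phosphatase at 20 µM in the single-dose screen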
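System: purified bovine intestinal alkaline phosphatase (IAP) enzyme; Input: IAP diluted 1/65,000,000 in the well; Measured by: CDP-star luminescence signal; Compound dosing: 20 µM single dose; Incubation: 30 min reaction at room temperature.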
hIAP activ – increases human intestinal alkaline phosphatase activity. P09923. purified human IAP, CDP-Star luminescence, 30 min; stronger effect = higher value; 1 = vehicle-only enzyme, 0 = enzyme-free background. activation factor at 10 µM. 330,000 compounds, 0.16% hits;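 active = activation factor of the enzyme at least 2-fold when tested at 20 µM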
Numbers without * were called inactive; i = inactive; · = not tested or not shown. Compounds with a hit are over-represented: about 0.72% of the library has one in this group of screens.

SMILES	mIAP act	hIAP block	mIAP inh	bIAP act	bIAP inhibitor	hIAP activ
CCCCCCc1ccc(N2C[C@H](CCCCC)[C@@H](CC(=O)NCc3ccc(OC)cc3)C2=O)cc1	2.3*	5	-126	·	·	0.95
C=CCn1c2ccccc2c2nnc(SCCCn3c(=O)[nH]c4ccccc43)nc21	·	·	·	2*	-99	·
O=C1C2CCCN2C(=O)N1CCN1CCN(CCO)CC1 (centres undefined)	1	2	-5	2.7*	-173	0.98
CC(=O)Cn1ncc(N2CCOCC2)c(Cl)c1=O	0.96	5	4	·	·	0.95
Fc1ccccc1N1CC(c2ccccc2)C(c2cccs2)=N1 (centres undefined)	2.2*	-10	-119	1.7	-70	1.1
C[C@H](CO)N1C[C@H](C)[C@H](CN(C)S(=O)(=O)c2cn(C)cn2)Oc2ccc(NC(=O)Nc3ccc(C(F)(F)F)cc3)cc2CC1=O	2.7*	-8	-169	·	·	1.1
N#Cc1c(NCCN)nc(NCc2ccccc2)c2c1CCN(Cc1ccccc1)C2	·	·	·	3*	-195	·
O=C(NC1CCSc2ccccc21)c1cccc(OC(F)F)c1 (centres undefined)	0.97	-10	3	·	·	1.1
CC(O)CNc1nc2ccccc2n1-c1ncnc2sc3c(c12)CCC3 (centres undefined)	1.4	-8	-44	2.1*	-105	1.1
Cc1onc(C(=O)Nc2c(C)n(C)n(-c3ccccc3)c2=O)c1[N+](=O)[O-]	0.81	6	19	·	·	0.94
C=CCn1c(SCC(=O)c2ccc(O)c(O)c2)nnc1-c1ccccc1OC	0.65	-11	35	0.9	11	1.1
O=C(COC(=O)CNC(=O)c1ccccc1F)Nc1ccc2c(c1)OCO2	1.1	3	-10	·	·	0.97
Cc1noc(C)c1S(=O)(=O)N(C)C[C@H]1Oc2ccc(NC(=O)NC3CCCCC3)cc2C(=O)N([C@H](C)CO)C[C@@H]1C	2.6*	2	-157	·	·	0.98
COC(=O)Cc1c(O)ccn(CCc2c[nH]c3ccccc23)c1=O	1	-3	0	1	2	1
C[C@@H]1CN([C@@H](C)CO)C(=O)c2cc(NC(=O)Nc3ccc4c(c3)OCO4)ccc2O[C@H]1CN(C)S(=O)(=O)c1ccc(F)cc1	2.4*	2	-140	·	·	0.98
Cc1cc(C)c(S(=O)(=O)Nc2ccc(N3CCOCC3)cc2)c(C)c1	0.99	11	1	·	·	0.89
C[C@H](CO)N1C[C@H](C)[C@@H](CN(C)C(=O)Nc2ccc3c(c2)OCO3)Oc2ccc(NC(=O)Nc3ccc4c(c3)OCO4)cc2C1=O	2.4*	-15	-139	·	·	1.2
CCOC(=O)c1sc(NC(=O)Nc2cccc(Cl)c2)cc1C	2*	-12	-104	1	-1	1.1
CC(COc1ccccc1Cc1ccccc1)N1CCCCC1 (centres undefined)	0.91	40*	9	·	·	0.6
COC(=O)c1cccc(S(=O)(=O)N2CCCCC2)c1	1	-2	-1	0.9	9	1
CCc1ccc(NC(=O)C2CCCN(S(=O)(=O)c3ccc4c(c3)CC(C)N4C(C)=O)C2)cc1 (centres undefined)	1.3	-14	-32	·	·	1.1
CC(C)COc1ccc(CNC(=S)Nc2ccccc2)cc1Cl	2.5*	-33	-149	·	·	1.3
COc1cc(/C=N/N2C(C)CCCC2C)cc(OC)c1O (centres undefined)	1.1	18	-13	·	·	0.82
Cc1ccc(NC(=O)c2cc(-c3cc(Cl)ccc3O)n[nH]2)cc1C	1	-94	-3	·	·	1.9
Cc1ccc(NC(=S)NC2CCSc3ccccc32)cc1 (centres undefined)	3.7*	-33	-269	·	·	1.3
SMILES	mIAP act	hIAP block	mIAP inh	bIAP act	bIAP inhibitor	hIAP activ
S=c1[nH]nc(-c2cc(-c3ccccc3)n[nH]2)n1/N=C/c1c(Cl)cccc1Cl	0.92	-67	8	·	·	1.7
COc1ccc(NC(=O)Nc2ccc3c(c2)N(C)C(=O)CS3)cc1OC	2.2*	-20	-122	1.1	-9	1.2
COc1ccc(NC(=O)Nc2ccc3c(c2)C(=O)N([C@H](C)CO)C[C@H](C)[C@@H](CN(C)C(=O)Nc2ccc(OC)cc2)O3)cc1	2.3*	2	-134	·	·	0.98
CC(NC(=O)CN(C)Cc1nc2ccccc2c(=O)[nH]1)c1ccccc1 (centres undefined)	1	-92	-1	2.1*	-115	1.9
O=S(=O)(c1ccc2c(c1)OCCO2)N1CCC(n2nnc3cc(F)ccc32)CC1	1.1	9	-5	2.1*	-113	0.91
CC(=O)Nc1ccc(C2=NN(c3ccccc3)C(c3ccccc3)C2)cc1 (centres undefined)	2.3*	-42	-134	·	·	1.4
C[C@H](CO)N1C[C@H](C)[C@@H](CN(C)S(=O)(=O)c2cccs2)Oc2c(NC(=O)Nc3ccc4c(c3)OCO4)cccc2C1=O	1.2	4	-16	·	·	0.96
CCSc1nc2c(c(=O)[nH]c(=O)n2C)n1C/C=C(/C)Cl	0.94	5	6	0.9	10	0.95
CCn1c(C)cc(/C=C2/SC(=S)NC2=O)c1C	0.48	21	52*	0.9	12	0.79
CC(=O)N1CCOc2ccc(S(=O)(=O)N3C(C)CCCC3C)cc21 (centres undefined)	0.91	12	9	·	·	0.88
CCN(CC(=O)Nc1cccc(C(C)=O)c1)S(=O)(=O)c1ccc(C)cc1	0.94	4	6	1.1	-13	0.96
Cn1c(CCN2CCCCC2)nc2cc(NC(=O)NC3CCCCC3)ccc21	1.1	-10	-12	1.8	-77	1.1
C=CCn1c(CNC(=O)c2ccccc2F)nnc1SCc1nc2ccccc2c(=O)[nH]1	0.94	8	6	0.9	6	0.92
O=C(N/N=C/C=C/c1ccccc1)c1n[nH]c2c1CCC2	1.1	-108	-7	1.4	-39	2.1*
COc1cc(C(=O)N2C[C@H]3CC[C@H]2C3)ccc1OC1CCN(C(C)=O)CC1	0.99	10	1	·	·	0.9
O=C(COC(=O)c1ccccc1O)Nc1cccc(S(=O)(=O)NC2=NCCCCC2)c1	1.1	-17	-5	·	·	1.2
CC1CCCC(C)N1C(=O)COc1cccc(Oc2ccccc2)c1 (centres undefined)	1.1	-8	-6	·	·	1.1
CC(C)n1c(-c2ccc(N(C)C)cc2)nc2ccccc21	0.93	-65	8	3.4*	-242	1.6
O=C(CC1CCCCC1)N1CCCC(c2nc(-c3ccc(S(=O)(=O)N4CCCC4)cc3)no2)C1 (centres undefined)	0.92	4	8	1	-2	0.96
CCC(C)/C(C)=N/NC(=O)c1ccc(COc2ccc(Cl)c(C)c2)cc1 (centres undefined)	·	·	·	1	2	·
CCCc1ccc(C(C)NC(=S)NC2CCCCC2)cc1 (centres undefined)	2.3*	-63	-130	·	·	1.6
CCCCCNC(=O)c1ccccc1SC	0.99	7	1	0.9	14	0.93
